Compounds with a hit are over-represented: about 1.5% of the library has one in this group of screens.
proCasp3 act: activates human procaspase-3 | P42574 | actives 0.11% (n = 330,000) | activation, % at 8.5 µM | recombinant procaspase-3 D3A, Ac-DEVD-pNA absorbance 405 nm;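 active = activation above the mean of all tested compounds plus 3 SD, cut at about 21% in these data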;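 note: 0% = DMSO alone and 100% = DMSO wells spiked with extra 5 µM PC-3 D3A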
Target sequence (P42574 whole entry D9A/D28A/D175A): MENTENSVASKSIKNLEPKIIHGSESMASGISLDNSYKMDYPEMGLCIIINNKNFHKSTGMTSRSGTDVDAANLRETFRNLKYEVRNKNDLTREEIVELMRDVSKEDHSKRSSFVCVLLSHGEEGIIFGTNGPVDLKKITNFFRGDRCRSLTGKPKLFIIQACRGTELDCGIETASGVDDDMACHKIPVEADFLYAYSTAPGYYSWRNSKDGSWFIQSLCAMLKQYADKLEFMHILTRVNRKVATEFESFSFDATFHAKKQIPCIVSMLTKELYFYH
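Evaluation: percent activation relative to control range; Material: Procaspase-3 D3A mutant, all three cleavage aspartates alanine; Compound: single dose, 8.5 µM nominal compound, 0.8% DMSO; Replication: one well per compound; Signal: absorbance at 405 nm, 0 and 120 min; Schedule: 1 h preincubation plus 2 h reaction at 25 °C.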
proCasp7 act: counter-screen: procaspase-7 (human) activation; recombinant procaspase-7, Ac-DEVD-pNA absorbance 405 nm; D23A/D198A/D206A triple mutant, cannot self-cleave; scale: DMSO 0, 5 µM enzyme 100; activation, % at 8.5 µM; actives 0.093% (n = 330,000); AID 463210;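 active = percent activation above the screen-wide mean plus 3 SD, cut at about 25% in these data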
Target sequence (P55210 whole entry D23A/D198A/D206A): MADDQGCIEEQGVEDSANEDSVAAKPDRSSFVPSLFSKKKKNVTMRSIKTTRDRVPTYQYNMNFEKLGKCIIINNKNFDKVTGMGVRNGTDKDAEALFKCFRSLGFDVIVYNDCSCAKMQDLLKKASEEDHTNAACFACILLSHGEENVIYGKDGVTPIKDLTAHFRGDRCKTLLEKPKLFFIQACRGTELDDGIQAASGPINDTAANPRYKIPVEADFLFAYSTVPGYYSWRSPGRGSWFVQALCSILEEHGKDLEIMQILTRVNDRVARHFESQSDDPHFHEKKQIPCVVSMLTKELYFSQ
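Test system: Procaspase-7 triple mutant (PC-7 D3A). Also added: Ac-DEVD-pNA substrate, 400 µM as added. Schedule: 1 h enzyme–compound preincubation and 2 h substrate reaction, both 25 °C. Signal: p-Nitroaniline absorbance at 405 nm, read at 0 and 120 min. Control set: low DMSO alone, high DMSO plus 5 µM PC-7.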
Tb MetRS inh: blocks T. brucei methionyl-tRNA synthetase activity | purified T. brucei MetRS, ATP depletion, Kinase-Glo luminescence | inhibition, % at 11.9 µM | actives 0.4% (n = 360,000) | AID 624268;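 active = inhibition above a per-plate cutoff of the control wells' mean inhibition plus 3 SD, cut at about 5.5% in these data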;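 note: 0% = DMSO wells median and 100% = median of wells with control inhibitor compound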
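Material – parasite MetRS enzyme · Medium – HEPES-MgCl2-KCl buffer plus DTT, spermine, BSA, pyrophosphatase · Reagent – ATP, methionine and E. coli bulk tRNA substrates · Times – 15 min enzyme-compound preincubation, 2 h reaction, 10 min detection, 25 °C · Measured by – luminescence of leftover ATP · Evaluation – percent inhibition relative to median high and low control wells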
MsrA act: bovine methionine sulfoxide reductase A activation | purified bovine MsrA, absorbance read-out | activation, % at 10.6 µM | actives 0.3% (n = 360,000); in the data active = activation above about 7.5%;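 note: 0% = vehicle and 100% = reference activator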
MsrA inh: inhibitors of bovine MsrA; purified bovine MsrA, absorbance read-out; inhibition, % at 15.5 µM; actives 0.75% (n = 360,000);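 note: 0% = vehicle wells with enzyme and 100% = reference inhibitor wells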
Tb MetRS conf: Trypanosoma brucei MetRS inhibition confirmed. inhibition, % at 11.9 µM. actives 93% (n = 1,400). T. brucei MetRS enzyme, luminescence (ATP depletion). AID 624412. shares compounds with Tb MetRS inh; in the data active = inhibition above about 7%
Jurkat tox: kills Jurkat cells in T. brucei MetRS counterscreen. shares compounds with Tb MetRS inh. Jurkat cells viability, ATP luminescence. inhibition, % at 8.3 µM. actives 12% (n = 1,400); in the data active = inhibition above about 15%;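 note: 0% = vehicle and 100% = reference inhibitor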
Tb MetRS inh FP: orthogonal test for Trypanosoma brucei MetRS inhibitors; purified T. brucei MetRS, fluorescence polarization; inhibition, % at 11.9 µM; actives 44% (n = 1,400); AID 651607; shares compounds with Tb MetRS inh; in the data active = inhibition above about 17%;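 note: 0% = vehicle wells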
MsrA conf: confirmation of bovine MsrA inhibitors; shares compounds with MsrA inh; purified bovine MsrA, absorbance read-out; actives 41% (n = 2,300); inhibition, % at 15.5 µM; AID 651822;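 note: coupled to thioredoxin reductase with NADPH and selenocystamine and DMSO as substrate; 0% = vehicle only and 100% = full effect of reference inhibitor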
Numbers without * were called inactive. Cut-off read from the data, not from the text of the source, unless noted: active = inhibition above about 4.5%; inactive = the rest.

For Cc1cccc(C2=NN(c3ccccc3)[C@H](CO)[C@H]2c2ccc(Cl)cc2)c1 the results were proCasp3 act 19.1, proCasp7 act 8.5, Tb MetRS inh 0.6, MsrA act 6.8 and MsrA inh 0.2.
CCCCCCCCN1C(=O)[C@@H](CC(=O)NCc2cccc3ccccc23)C[C@@]2(C(=O)OC)C1=C[C@H](C1CCCC1)O[C@@H]2C was read as MsrA inh 0.0.
O=C(N/C(=C\c1cccnc1)c1nc2ccccc2[nH]1)c1cccc(Br)c1 was read as proCasp3 act 2.4, proCasp7 act 5.2, Tb MetRS inh 66.3*, MsrA act -3.3, MsrA inh 1.9, Tb MetRS conf 80.3*, Jurkat tox -3.1 and Tb MetRS inh FP 57.3*.
O=C(C(=O)N1CCN(C(=O)c2ccco2)CC1)c1c[nH]c2ccccc12 was read as proCasp3 act 5.4, proCasp7 act 8.5, Tb MetRS inh 5.8*, MsrA act -1.4, MsrA inh 0.5, Tb MetRS conf 12.0*, Jurkat tox -0.2 and Tb MetRS inh FP 5.3.
`Cc1cccc(CCN=C(N)NS(=O)(=O)c2ccccc2)c1` gave proCasp3 act 6.2, proCasp7 act 2.3, Tb MetRS inh 6.2*, MsrA act 1.9, MsrA inh 0.0, Tb MetRS conf 14.4*, Jurkat tox 6.2 and Tb MetRS inh FP 5.0.
For COc1ccc(/C=N/NC(=O)Cc2ccc(Cl)cc2)cc1OC the results were proCasp3 act 0.1, proCasp7 act 3.8, Tb MetRS inh -0.2, MsrA act -4.8 and MsrA inh 0.1.
`O=[N+]([O-])c1ccc(CN2CCN(Cc3c[nH]c4ccccc34)CC2)cc1` gave proCasp3 act -5.2, proCasp7 act -6.8, Tb MetRS inh 6.2*, MsrA act -3.9, MsrA inh 1.7, Tb MetRS conf 18.9*, Jurkat tox 9.9 and Tb MetRS inh FP 5.5.
`CC1CCCN(c2cccc3c2S(=O)(=O)N(Cc2cccc(Cl)c2)[C@@H](C)[C@H](c2ccccc2)O3)C1` (some centres undefined) gave MsrA inh 2.9.
Screening O=C(CC(=O)Nc1ccc(Br)cc1)Nc1ccc(Br)cc1 returned proCasp3 act 0.1, proCasp7 act -2.7, Tb MetRS inh 7.0*, MsrA act -4.8, MsrA inh 1.2, Tb MetRS conf 11.3*, Jurkat tox -3.4 and Tb MetRS inh FP 10.1.
For Cc1ccc(S(=O)(=O)NCC2CCN(C(=O)C(=O)c3cc4ccccc4o3)CC2)cc1 the results were MsrA inh 1.6.
`Cc1ccc(OCc2nnc(SCc3nc4ccccc4[nH]3)n2Cc2ccco2)cc1` gave proCasp3 act -2.1, proCasp7 act -5.9, Tb MetRS inh 35.4*, MsrA act 1.1, MsrA inh 0.1, Tb MetRS conf 62.0*, Jurkat tox 13.6 and Tb MetRS inh FP 34.1*.
NS(=O)(=O)c1ccc(CCNC(=O)CCCCCn2c(=S)[nH]c3ccc(Br)cc3c2=O)cc1 was read as proCasp3 act 1.2, proCasp7 act 4.0, Tb MetRS inh 17.4*, MsrA act -7.0, MsrA inh 0.2, Tb MetRS conf 21.9*, Jurkat tox -0.1 and Tb MetRS inh FP 14.4.
CSc1cccc(NC(=O)Cn2cnc(S(=O)(=O)N3CCCC3)c2)c1 was read as proCasp3 act 2.2, proCasp7 act -4.7, Tb MetRS inh 8.6*, MsrA act -2.7, MsrA inh -1.0, Tb MetRS conf 19.5*, Jurkat tox 4.0 and Tb MetRS inh FP 4.2.
Cc1ccc(-c2nnc(NCc3nc4ccccc4[nH]3)c3ccccc23)cc1S(=O)(=O)N(C)C was read as proCasp3 act 11.2, proCasp7 act -7.9, Tb MetRS inh 13.1*, MsrA act -6.0, MsrA inh 1.1, Tb MetRS conf 23.8*, Jurkat tox 4.0 and Tb MetRS inh FP 16.3.
For CN(CC(=O)Nc1ccc(F)c(F)c1F)C(=O)c1ccc(-n2cncn2)c([N+](=O)[O-])c1 the results were proCasp3 act -5.9, proCasp7 act 2.0, Tb MetRS inh 7.7*, MsrA act -3.7, MsrA inh -1.0, Tb MetRS conf 32.9*, Jurkat tox -6.5 and Tb MetRS inh FP 17.1*.
Screening CC1NC(=O)c2ccccc2-n2c1nc1cc(F)ccc1c2=O (centres undefined) returned proCasp3 act 1.5, proCasp7 act 3.5 and MsrA inh 0.5.
CCCc1ccc(-c2c(C)sc(N)c2C#N)cc1 was read as proCasp3 act -2.1, proCasp7 act -6.5, Tb MetRS inh 26.9*, MsrA act -3.0, MsrA inh 5.3*, Tb MetRS conf 17.3*, Jurkat tox 11.2, Tb MetRS inh FP 7.7 and MsrA conf -0.6.
For Cc1ccc2[nH]c3c(N4CCc5ccccc5C4)ncnc3c2c1 the results were proCasp3 act -0.1, proCasp7 act -0.5, Tb MetRS inh 11.6*, MsrA act -2.0, MsrA inh 1.1, Tb MetRS conf 5.0, Jurkat tox 46.9* and Tb MetRS inh FP 8.7.
`COc1ccccc1CC(NC(C)=O)C(=O)NC1CCN(c2nnnn2-c2ccccc2)CC1` (centres undefined) gave proCasp3 act 7.4, proCasp7 act 0.8, Tb MetRS inh -1.0 and MsrA act -1.1.
For N#Cc1ccc(CSc2nnc(NC(=O)c3ccc4ncsc4c3)s2)cc1 the results were proCasp3 act -7.3, proCasp7 act -7.8, Tb MetRS inh -0.5, MsrA act -7.8 and MsrA inh 0.7.
For Cc1cc(C)n(CCC(=O)N/N=C/c2c(O)ccc3ccccc23)n1 the results were proCasp3 act -26.2, proCasp7 act -42.8, Tb MetRS inh 6.5*, MsrA act -7.7, MsrA inh 3.4, Tb MetRS conf 13.9*, Jurkat tox 86.8* and Tb MetRS inh FP 10.7.
`COC(=O)CNC(=O)C1CCN(S(=O)(=O)c2cnc[nH]2)CC1` gave proCasp3 act 4.0, proCasp7 act 1.4, Tb MetRS inh -0.4, MsrA act -3.9 and MsrA inh -0.3.
`COc1cc(/C=C/C(=O)OCC(=O)c2ccc[nH]2)cc(OC)c1OC` gave proCasp3 act 1.9, proCasp7 act -0.6, Tb MetRS inh -0.2, MsrA act -1.7 and MsrA inh -0.5.
C[C@@H]1C=CCCO[C@]12C(=O)N(Cc1ccccc1C(F)(F)F)c1ccccc12 was read as MsrA inh 2.5.
